Converted amounts (≈) assume the structure as drawn.

Holding throughout (type): functional
The test system of experiment [1] is Mycobacterium tuberculosis. Put plainly: Antimycobacterial activity against Mycobacterium tuberculosis H37Rv ATCC 27294 incubated for 7 days by microplate Alamar Blue assay. The conditions noted are these: H37Rv ATCC 27294, 168 h. The method, boiled down:
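Fluorescence read-out. MIC is the lowest concentration that reduces fluorescence by at least 90% relative to the mean of replicate bacterium-only controls. Isoniazid and rifampicin were included as reference drugs.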
In general terms: Resazurin is reduced to fluorescent resorufin, in cell work by metabolically active cells.

Another experiment concerns Streptococcus pneumoniae. The experiment is described as follows: Antibacterial activity against methicillin-resistant Streptococcus pneumoniae ATCC 19615 after 18 to 24 hrs by two-fold serial dilution method. Put shortly:
(§1)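 Agar media, standard twofold serial dilution. MIC is the lowest concentration giving complete inhibition of bacterial growth after incubation at 35 °C for 18–24 h. Ciprofloxacin and levofloxacin were run as comparators.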

For experiment [2], the system named is Pseudomonas aeruginosa. Put plainly: Antibacterial activity against Pseudomonas aeruginosa 14-15 after 18 to 24 hrs by two-fold serial dilution method. Put shortly: (§2)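 Twofold serial dilution in agar media against Gram-positive and Gram-negative strains. Plates incubated at 35 °C for 18–24 h. MIC read as the lowest compound concentration giving complete inhibition of bacterial growth.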

Experiment [3] deals with Staphylococcus epidermidis. The experiment is described as follows: Antibacterial activity against methicillin-resistant Staphylococcus epidermidis 14-39 after 18 to 24 hrs by two-fold serial dilution method. The method, boiled down: as §1
Experiment [4] has as its system Staphylococcus epidermidis. The experiment is described as follows: Antibacterial activity against methicillin-sensitive Staphylococcus epidermidis 14-2 after 18 to 24 hrs by two-fold serial dilution method. Put shortly: as §2
For experiment [5], the system named is Escherichia coli. The experiment is described as follows: Antibacterial activity against extended-spectrum beta-lactamase producing Escherichia coli 14-2 after 18 to 24 hrs by two-fold serial dilution method. The method, boiled down:
as §2

Experiment [6] concerns Pseudomonas aeruginosa. Put plainly: Antibacterial activity against Pseudomonas aeruginosa 14-16 after 18 to 24 hrs by two-fold serial dilution method. The method, boiled down:
as §2

The test system of experiment [7] is Pseudomonas aeruginosa. Put plainly: Antibacterial activity against Pseudomonas aeruginosa 14-9 after 18 to 24 hrs by two-fold serial dilution method. Put shortly:
as §2

The test system of experiment [8] is Pseudomonas aeruginosa. The experiment is described as follows: Antibacterial activity against Pseudomonas aeruginosa 14-14 after 18 to 24 hrs by two-fold serial dilution method. The method, boiled down:
as §2

For experiment [9], the system named is Pseudomonas aeruginosa. Put plainly: Antibacterial activity against Pseudomonas aeruginosa ATCC 27853 after 18 to 24 hrs by two-fold serial dilution method. The method, boiled down: as §2
In experiment [10] the test system is Enterococcus faecalis. The experiment is described as follows: Antibacterial activity against Enterococcus faecalis 14-2 after 18 to 24 hrs by two-fold serial dilution method. The method, boiled down: as §2
Experiment [11] deals with Staphylococcus epidermidis. The experiment is described as follows: Antibacterial activity against methicillin-resistant Staphylococcus epidermidis 14-21 after 18 to 24 hrs by two-fold serial dilution method. Put shortly:
as §1

Experiment [12] relates to Enterococcus faecalis. Put plainly: Antibacterial activity against Enterococcus faecalis 14-1 after 18 to 24 hrs by two-fold serial dilution method. The method, boiled down: as §2
In experiment [13] the test system is Staphylococcus epidermidis. Put plainly: Antibacterial activity against methicillin-resistant Staphylococcus epidermidis 14-37 after 18 to 24 hrs by two-fold serial dilution method. The method, boiled down: as §1
Experiment [14] relates to Enterococcus faecium. Put plainly: Antibacterial activity against Enterococcus faecium 14-5 after 18 to 24 hrs by two-fold serial dilution method. The method, boiled down: as §2
Experiment [15] relates to Staphylococcus aureus. The experiment is described as follows: Antibacterial activity against methicillin-sensitive Staphylococcus aureus 14-1 after 18 to 24 hrs by two-fold serial dilution method. Put shortly: as §2
The subject of experiment [16] is Klebsiella pneumoniae. Put plainly: Antibacterial activity against Klebsiella pneumoniae 14-1 after 18 to 24 hrs by two-fold serial dilution method. Put shortly:
as §2

The test system of experiment [17] is Enterococcus faecium. The experiment is described as follows: Antibacterial activity against Enterococcus faecium 14-6 after 18 to 24 hrs by two-fold serial dilution method. The method, boiled down: as §2
The test system of experiment [18] is Staphylococcus aureus. Put plainly: Antibacterial activity against methicillin-resistant Staphylococcus aureus 14-5 after 18 to 24 hrs by two-fold serial dilution method. Put shortly:
as §1

Experiment [19] concerns Klebsiella pneumoniae. The experiment is described as follows: Antibacterial activity against extended-spectrum beta-lactamase producing Klebsiella pneumoniae 14-18 after 18 to 24 hrs by two-fold serial dilution method. Put shortly: as §2
Experiment [20] deals with Staphylococcus aureus. Put plainly: Antibacterial activity against Staphylococcus aureus CMCC 26003 after 18 to 24 hrs by two-fold serial dilution method. The method, boiled down:
as §2

The subject of experiment [21] is Klebsiella pneumoniae. The experiment is described as follows: Antibacterial activity against Klebsiella pneumoniae 14-4 after 18 to 24 hrs by two-fold serial dilution method. Put shortly: as §2
The subject of experiment [22] is Staphylococcus aureus. Put plainly: Antibacterial activity against methicillin-resistant Staphylococcus aureus 14-4 after 18 to 24 hrs by two-fold serial dilution method. The method, boiled down: as §1
For experiment [23], the system named is Staphylococcus aureus. The experiment is described as follows: Antibacterial activity against methicillin-sensitive Staphylococcus aureus 14-4 after 18 to 24 hrs by two-fold serial dilution method. The method, boiled down: as §2
Experiment [24] has as its system Staphylococcus aureus. Put plainly: Antibacterial activity against methicillin-sensitive Staphylococcus aureus 14-3 after 18 to 24 hrs by two-fold serial dilution method. Put shortly: as §2
In experiment [25] the test system is Escherichia coli. The experiment is described as follows: Antibacterial activity against Escherichia coli 14-1 after 18 to 24 hrs by two-fold serial dilution method. The method, boiled down:
as §2

In experiment [26] the test system is Klebsiella pneumoniae. The experiment is described as follows: Antibacterial activity against extended-spectrum beta-lactamase producing Klebsiella pneumoniae 14-17 after 18 to 24 hrs by two-fold serial dilution method. The method, boiled down: as §2
Experiment [27] deals with Staphylococcus epidermidis. The experiment is described as follows: Antibacterial activity against methicillin-resistant Staphylococcus epidermidis 14-22 after 18 to 24 hrs by two-fold serial dilution method. The method, boiled down: as §1
The subject of experiment [28] is Escherichia coli. Put plainly: Antibacterial activity against Escherichia coli 14-2 after 18 to 24 hrs by two-fold serial dilution method. The method, boiled down:
as §2

Experiment [29] concerns Escherichia coli. The experiment is described as follows: Antibacterial activity against Escherichia coli ATCC 25922 after 18 to 24 hrs by two-fold serial dilution method. Put shortly:
as §2

Experiment [30] deals with Enterococcus faecium. Put plainly: Antibacterial activity against Enterococcus faecium 14-2 after 18 to 24 hrs by two-fold serial dilution method. The method, boiled down:
as §2

Experiment [31] relates to Klebsiella pneumoniae. Put plainly: Antibacterial activity against Klebsiella pneumoniae 14-2 after 18 to 24 hrs by two-fold serial dilution method. Put shortly:
as §2

Experiment [32] has as its system Klebsiella pneumoniae. Put plainly: Antibacterial activity against extended-spectrum beta-lactamase producing Klebsiella pneumoniae 14-19 after 18 to 24 hrs by two-fold serial dilution method. Put shortly:
as §2

The test system of experiment [33] is Escherichia coli. The experiment is described as follows: Antibacterial activity against extended-spectrum beta-lactamase producing Escherichia coli 14-1 after 18 to 24 hrs by two-fold serial dilution method. Put shortly: as §2
The subject of experiment [34] is Klebsiella pneumoniae. Put plainly: Antibacterial activity against Klebsiella pneumoniae 14-3 after 18 to 24 hrs by two-fold serial dilution method. Put shortly:
as §2

On to `CO[C@H]1/C=C/O[C@@]2(C)Oc3c(C)c(O)c4c(O)c(c(/C=N/N5CCN(C)CC5)c(O)c4c3C2=O)NC(=O)/C(C)=C\C=C\[C@H](C)[C@H](O)[C@@H](C)[C@@H](O)[C@@H](C)[C@H](OC(C)=O)[C@@H]1C` [RIFAMPIN], for which the MIC90 in experiment [1] was 0.05 µg/mL (≈ 0.0608 µM).

Regarding `CCO/N=C1/CN(c2nc3c(cc2F)c(=O)c(C(=O)O)cn3[C@@H]2C[C@@H]2F)CC1(C)CNC1CC1` (stereo partly specified), the MIC in the experiment on Streptococcus pneumoniae is 0.25 µg/mL (≈ 0.526 µM); with Pseudomonas aeruginosa [2] it was 64 µg/mL (≈ 135 µM); in experiment [3], 4 µg/mL (≈ 8.41 µM); in experiment [4], 16 µg/mL (≈ 33.6 µM); against Escherichia coli [5], greater than 128 µg/mL; with Pseudomonas aeruginosa [6] it was 64 µg/mL (≈ 135 µM). Further, the minimum inhibitory concentration (MIC) is 32 µg/mL (≈ 67.3 µM) with Pseudomonas aeruginosa [7]; 128 µg/mL (≈ 269 µM) with Pseudomonas aeruginosa [8]; 32 µg/mL (≈ 67.3 µM) against Pseudomonas aeruginosa [9]; 1 µg/mL (≈ 2.1 µM) against Enterococcus faecalis [10]; 4 µg/mL (≈ 8.41 µM) in experiment [11]; 16 µg/mL (≈ 33.6 µM) against Enterococcus faecalis [12]. The minimal inhibitory concentration (MIC) in experiment [13] was determined as 2 µg/mL (≈ 4.21 µM); against Enterococcus faecium [14], 2 µg/mL (≈ 4.21 µM); against Staphylococcus aureus [15], 1 µg/mL (≈ 2.1 µM); against Klebsiella pneumoniae [16] it was 64 µg/mL (≈ 135 µM); with Enterococcus faecium [17], 4 µg/mL (≈ 8.41 µM); against Staphylococcus aureus [18], 2 µg/mL (≈ 4.21 µM). Also, the MIC with Klebsiella pneumoniae [19] was 128 µg/mL (≈ 269 µM); with Staphylococcus aureus [20], 0.015 µg/mL (≈ 0.0315 µM); with Klebsiella pneumoniae [21], greater than 128 µg/mL; in the experiment on Staphylococcus aureus [22], 4 µg/mL (≈ 8.41 µM); in the experiment with Staphylococcus aureus [23], 1 µg/mL (≈ 2.1 µM); in the experiment on Staphylococcus aureus [24], 2 µg/mL (≈ 4.21 µM). Also, the MIC in the experiment on Escherichia coli [25] is greater than 128 µg/mL; against Klebsiella pneumoniae [26] it was 64 µg/mL (≈ 135 µM); in [27], 4 µg/mL (≈ 8.41 µM); in the experiment on Escherichia coli [28], greater than 128 µg/mL; in the experiment with Escherichia coli [29], 2 µg/mL (≈ 4.21 µM); in the experiment on Enterococcus faecium [30] it was 4 µg/mL (≈ 8.41 µM). Also, the MIC against Klebsiella pneumoniae [31] is 128 µg/mL (≈ 269 µM); against Klebsiella pneumoniae [32] it was 64 µg/mL (≈ 135 µM); against Escherichia coli [33], 32 µg/mL (≈ 67.3 µM); against Klebsiella pneumoniae [34], 128 µg/mL (≈ 269 µM). For the same compound, the MIC90 in experiment [1] turned out to be 0.6 µg/mL (≈ 1.26 µM).

As for `CO/N=C1/CN(c2nc3c(cc2F)c(=O)c(C(=O)O)cn3[C@@H]2C[C@@H]2F)CC1CNC1CC1` (stereo partly specified), the MIC was 4 µg/mL (≈ 8.94 µM) with Streptococcus pneumoniae; 64 µg/mL (≈ 143 µM) against Pseudomonas aeruginosa [2]; 32 µg/mL (≈ 71.5 µM) in experiment [3]; greater than 128 µg/mL in [4]; greater than 128 µg/mL against Escherichia coli [5]; 32 µg/mL (≈ 71.5 µM) against Pseudomonas aeruginosa [6]. Also, the minimal inhibitory concentration (MIC) came to 8 µg/mL (≈ 17.9 µM) in the experiment on Pseudomonas aeruginosa [7]; 32 µg/mL (≈ 71.5 µM) against Pseudomonas aeruginosa [8]; 8 µg/mL (≈ 17.9 µM) in the experiment with Pseudomonas aeruginosa [9]; 0.5 µg/mL (≈ 1.12 µM) with Enterococcus faecalis [10]; 32 µg/mL (≈ 71.5 µM) in experiment [11]; 128 µg/mL (≈ 286 µM) in the experiment on Enterococcus faecalis [12]. For the same compound, the minimal inhibitory concentration (MIC) in experiment [13] was found to be 64 µg/mL (≈ 143 µM); in the experiment on Enterococcus faecium [14], 32 µg/mL (≈ 71.5 µM); in the experiment on Staphylococcus aureus [15], 8 µg/mL (≈ 17.9 µM); with Klebsiella pneumoniae [16], 64 µg/mL (≈ 143 µM); in the experiment on Enterococcus faecium [17], 64 µg/mL (≈ 143 µM); in the experiment on Staphylococcus aureus [18], 8 µg/mL (≈ 17.9 µM). Moreover, the minimal inhibitory concentration (MIC) against Klebsiella pneumoniae [19] is 32 µg/mL (≈ 71.5 µM); against Staphylococcus aureus [20], less than 0.008 µg/mL; in the experiment on Klebsiella pneumoniae [21], greater than 128 µg/mL; with Staphylococcus aureus [22] it was greater than 128 µg/mL; against Staphylococcus aureus [23] it was 16 µg/mL (≈ 35.8 µM); against Staphylococcus aureus [24] it was 8 µg/mL (≈ 17.9 µM). For the same compound, the MIC against Escherichia coli [25] is greater than 128 µg/mL; in the experiment on Klebsiella pneumoniae [26], 32 µg/mL (≈ 71.5 µM); in [27] it was 16 µg/mL (≈ 35.8 µM); in the experiment with Escherichia coli [28] it was greater than 128 µg/mL; in the experiment with Escherichia coli [29] it was 4 µg/mL (≈ 8.94 µM); against Enterococcus faecium [30], 16 µg/mL (≈ 35.8 µM). For the same compound, the MIC is 64 µg/mL (≈ 143 µM) with Klebsiella pneumoniae [31], 64 µg/mL (≈ 143 µM) against Klebsiella pneumoniae [32], 16 µg/mL (≈ 35.8 µM) against Escherichia coli [33] and greater than 128 µg/mL with Klebsiella pneumoniae [34]. Besides, the MIC90 in experiment [1] amounted to 1.25 µg/mL (≈ 2.79 µM).

What is called MIC90 is an inhibitory concentration at the 90% level, which refers to growth in some studies and to a panel of isolates in others. The MIC is the least concentration at which growth counts as inhibited. The low end stands for greater potency, the high end for weaker potency.

Values taken from ChEMBL document CHEMBL3734675, “Synthesis, antimycobacterial and antibacterial activity of fluoroquinolone derivatives containing an 3-alkoxyimino-4-(cyclopropylanimo)methylpyrrolidine moiety” (2015).
